For 38 compounds, fluorescence slope and inhibition results are on record in PubChem BioAssay.

A number with no mark means an inactive call.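 The calls were made as follows, unless noted: active = inhibition at or above 50% at 10 µM; inactive = inhibition below 50%.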

The inhibition is the change of the read-out against control, counted positive when it falls.

For the first experiment, the target named is Muscarinic acetylcholine receptor M4 (Homo sapiens) (UniProt P08173). Nature of the experiment: M4-linked GIRK flux change, two-sided – cell-based, HEK293 M4/GIRK, thallium flux, BTC-AM, M4 allosteric agonist project, primary screen (AID 625;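 active = fluorescence slope after compound addition differing from the mean of all tested samples at 99.7% confidence, mostly higher but some lower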;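 also: thallium influx through GIRK channels coupled to M4 in HEK293 cells with BTC-AM dye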). The settings on record: at 10 µM, actives lie on both sides. In outline: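 Material: M4/GIRK1/GIRK2 stable HEK293 cell line. Medium: pH 7.3 thallium assay buffer. Dosing: single compound concentration, 10 µM final. Schedule: 1 h dye loading, 2 min kinetic read. Measured by: kinetic fluorescence with BTC-AM dye. Read-out: post-addition slope, 15–24 s, of baseline-normalized fluorescence. Benchmarks: carbachol and DMSO controls.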
Sequence of Muscarinic acetylcholine receptor M4 (Homo sapiens) (P08173 whole entry, looked up): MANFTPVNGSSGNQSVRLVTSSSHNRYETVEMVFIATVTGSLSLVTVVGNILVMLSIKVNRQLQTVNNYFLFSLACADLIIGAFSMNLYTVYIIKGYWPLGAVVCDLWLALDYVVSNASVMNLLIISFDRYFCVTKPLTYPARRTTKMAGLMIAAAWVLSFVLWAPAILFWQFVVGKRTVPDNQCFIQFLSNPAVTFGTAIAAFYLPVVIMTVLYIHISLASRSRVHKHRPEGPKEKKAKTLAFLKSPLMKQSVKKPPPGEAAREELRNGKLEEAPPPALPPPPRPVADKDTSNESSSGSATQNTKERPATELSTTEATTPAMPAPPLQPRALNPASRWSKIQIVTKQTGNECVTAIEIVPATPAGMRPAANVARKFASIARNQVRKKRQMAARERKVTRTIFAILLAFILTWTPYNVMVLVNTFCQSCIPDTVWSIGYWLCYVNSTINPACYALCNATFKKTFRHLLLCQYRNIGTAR
For the compound `O=C(Cn1cc(C(=O)c2ccccc2)c2ccccc21)NCc1ccco1`, the fluorescence slope is 0.00474.

Take `COc1ccc(C2NCc3ccc4c(c3-n3cccc32)OCO4)cc1O` (configuration not stated): the fluorescence slope is 0.00468.

Take `Cn1c(C(=O)N2CCC3(CC2)OCCO3)cc2c(=O)n(C)c3ccccc3c21`: the fluorescence slope was 0.00705.

For the compound `O=C1C2CCCN2C(c2ccc(Cl)c(Cl)c2)N1c1ccccn1` (configuration not stated), the fluorescence slope was 0.00578.

In the case of `CC(=NCc1cccnc1)c1c(O)n(Cc2ccccc2)c(=O)[nH]c1=O`, the fluorescence slope is 0.0065.

In the case of `O=C(c1ccc2nc3ccc(Cl)cc3c(=O)n2c1)N1CCC2(CC1)OCCO2`, the fluorescence slope was 0.00414.

Take `COc1ccc(OC)c(C2=NOC(C(=O)N3CCC4(CC3)OCCO4)C2)c1` (configuration not stated): the fluorescence slope was 0.00835.

For the compound `Cn1c(O)c(C=NCc2ccco2)c(=O)n(C)c1=O`, the fluorescence slope is 0.00416.

Turning to `O=c1[nH]c(=O)n(Cc2ccccc2)c(O)c1C=NCCCO`, the fluorescence slope was 0.00467.

Regarding `O=C(C1CCCN(S(=O)(=O)c2cccc3nsnc23)C1)N1CCC2(CC1)OCCO2` (configuration not stated), the fluorescence slope was 0.00517.

As to `Nc1ccccc1C(=O)OC1CSC1`, the fluorescence slope is 0.00479.

With `Cc1cc(N2C(=O)C3CCCN3C2c2cccc(Cl)c2)no1` (configuration not stated), the fluorescence slope is 0.00553.

As for `COC(=O)c1c(C)n(Cc2ccc3c(c2)OCO3)c2ccc(O)cc12`, the fluorescence slope was 0.0049.

In the case of `NC(=O)CSP(=O)(c1ccccc1)c1ccccc1`, the fluorescence slope is 0.00487.

Take `OCC12COC3c4ccccc4C(OC1)N32` (configuration not stated): the fluorescence slope is 0.00589.

With `CCOC(=O)c1cccc([P+](=O)O)c1`, the fluorescence slope was 0.00773.

Turning to `COc1ccccc1OCCCn1cc(C(=O)c2ccco2)c2ccccc21`, the fluorescence slope is 0.00746.

For the compound `Cc1cc(NC(=O)COC(=O)c2c(C)nn(Cc3ccccc3)c2Cl)no1`, the fluorescence slope was 0.00868.

As to `CC(C)OC(=O)c1c(N)n(CC2CCCO2)c2nc3ccccc3nc12` (configuration not stated), the fluorescence slope was 0.00718.

Consider `COC(=O)c1ccccc1-n1c(C)nc2ccccc2c1=O`, for which the fluorescence slope is 0.00587.

As for `CC1CCN2c3nc4ccccn4c(=O)c3CC3(C(=O)N(C)C(=O)N(C)C3=O)C2C1` (configuration not stated), the fluorescence slope was 0.00473.

As for `CCN1CCN(c2ncnc3ccc(Br)cc23)CC1`, the fluorescence slope is 0.00395.

With `COCCOC(=O)C1=C(N)Oc2c(c(=O)oc3ccccc23)C1c1ccncc1` (configuration not stated), the fluorescence slope is 0.00616.

In the case of `CSc1ccc(CNC2CN3CCC2CC3)cc1` (configuration not stated), the fluorescence slope is 0.00514.

In the case of `CCOC(=O)C1CCCCC12C(C#N)=C(N)Oc1n[nH]c(C)c12` (configuration not stated), the fluorescence slope was 0.00575.

In the case of `CC1(C)CC(=O)C=C(NCCN2CCN(C(=O)Cc3ccc(Cl)cc3)CC2)C1`, the fluorescence slope was 0.00475.

With `COc1ccc(CCNC(=O)c2c(N)n(CCN3CCOCC3)c3nc4ccccc4nc23)cc1`, the fluorescence slope is 0.00515.

As to `CSc1ccc(C(=O)C(C)(C)N2CCOCC2)cc1`, the fluorescence slope is 0.00392.

Take `COc1ccccc1N1CCN(Cc2cccc(OC)c2O)CC1`: the fluorescence slope was 0.0035.

As for `Cc1ccc(S(=O)(=O)Cc2ccc(C(=O)N3CCC4(CC3)OCCO4)o2)cc1`, the fluorescence slope is 0.00517.

Regarding `CCOc1ccc(Br)c(C2(O)CC(C)N(C)CC2C)c1` (configuration not stated), the fluorescence slope was 0.00551.

Turning to `Cc1ccc(CS(=O)(=O)CCC(=O)N2CCC3(CC2)OCCO3)cc1`, the fluorescence slope was 0.00375.

As for `NC(=O)OCCSc1nnc(-c2cccc(C(N)=S)c2)o1`, the fluorescence slope was 0.00508.

As to `O=C(O)c1nonc1-c1nonc1C(=O)O`, the fluorescence slope is 0.00379.

System in a further experiment: not listed separately
Kind of experiment: loss of swimming-algae plug formation – whole organism, Chlamydomonas reinhardtii, WT vs cilia-less mutant, absorbance, 96-well, primary screen (AID 463189;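 active = inhibition at or above 50% relative to wild type and mutant plate controls; inactive = inhibition below 50%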;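 also: 0% = wild type cc124 cells in DMSO and 100% = ciliumless bld1 mutant cells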). The note with it: Chlamydomonas reinhardtii gravitaxis, OD600 absorbance, 2 days; at 10 µM; hits give high values.
`CCN1C[C@]2(C)CC[C@H](O)[C@@]34C5C[C@@H]6[C@@H](OC)C[C@@](O)(C5[C@H]6O)[C@@H](CC23)C14` (some centres not stated): the inhibition is 7.34%.

On to `C=CCN1CCC2(C)c3cc(O)ccc3CC1[C@@H]2C` (some centres not stated), for which the inhibition is 4.21%.

Turning to `C=CCN1C[C@@H](C)N([C@H](c2ccc(C(=O)N(CC)CC)cc2)c2cccc(OC)c2)C[C@@H]1C`, the inhibition is -6.39%.

Take `C=CCN1CC[C@]23c4c5ccc(O)c4O[C@@H]2/C(=N/N=C2\CC[C@@]4(O)C6Cc7ccc(O)c8c7[C@@]4(CCN6CC=C)[C@@H]2O8)CC[C@@]3(O)C1C5`: the inhibition was 6.59%.

System in the next experiment: not listed separately
Kind of experiment: blockers of RIG-like receptor reporter activation – cell-based, Sendai virus stimulus, luciferase, 10K MLSCN set, TLR/RLR signaling modifier project, primary screen (AID 602276).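 Also: firefly luciferase from ISG56 promoter only with Renilla not read in this screen; 0% = Sendai virus plus DMSO and 100% = medium plus DMSO without virus.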 The note with it: HEK293 RL24 IRF3 luciferase reporter, at 10 µM, hits give high values. In general terms: In a reporter assay the amount or activity of a reporter protein is the signal.
Regarding `O=C(Cn1cc(C(=O)c2ccccc2)c2ccccc21)NCc1ccco1`, the inhibition was -5.96%.

Consider `COc1ccc(C2NCc3ccc4c(c3-n3cccc32)OCO4)cc1O` (configuration not stated), for which the inhibition was 27.9%.

With `Cn1c(C(=O)N2CCC3(CC2)OCCO3)cc2c(=O)n(C)c3ccccc3c21`, the inhibition is 13.8%.

Consider `O=C1C2CCCN2C(c2ccc(Cl)c(Cl)c2)N1c1ccccn1` (configuration not stated), for which the inhibition is 17.8%.

Turning to `CC(=NCc1cccnc1)c1c(O)n(Cc2ccccc2)c(=O)[nH]c1=O`, the inhibition was 9.01%.

In the case of `O=C(c1ccc2nc3ccc(Cl)cc3c(=O)n2c1)N1CCC2(CC1)OCCO2`, the inhibition was -8.72%.

As to `COc1ccc(OC)c(C2=NOC(C(=O)N3CCC4(CC3)OCCO4)C2)c1` (configuration not stated), the inhibition was 10.6%.

Consider `Cn1c(O)c(C=NCc2ccco2)c(=O)n(C)c1=O`, for which the inhibition was 22.6%.

In the case of `O=c1[nH]c(=O)n(Cc2ccccc2)c(O)c1C=NCCCO`, the inhibition is 16.7%.

For the compound `O=C(C1CCCN(S(=O)(=O)c2cccc3nsnc23)C1)N1CCC2(CC1)OCCO2` (configuration not stated), the inhibition was 16.9%.

Turning to `Nc1ccccc1C(=O)OC1CSC1`, the inhibition is 20.2%.

As for `Cc1cc(N2C(=O)C3CCCN3C2c2cccc(Cl)c2)no1` (configuration not stated), the inhibition is 13.2%.

For `COC(=O)c1c(C)n(Cc2ccc3c(c2)OCO3)c2ccc(O)cc12`, the inhibition is -0.687%.

Take `NC(=O)CSP(=O)(c1ccccc1)c1ccccc1`: the inhibition is 6.33%.

As for `OCC12COC3c4ccccc4C(OC1)N32` (configuration not stated), the inhibition is 5.14%.

Regarding `CCOC(=O)c1cccc([P+](=O)O)c1`, the inhibition was -12.3%.

Take `COc1ccccc1OCCCn1cc(C(=O)c2ccco2)c2ccccc21`: the inhibition was -22.2%.

Consider `Cc1cc(NC(=O)COC(=O)c2c(C)nn(Cc3ccccc3)c2Cl)no1`, for which the inhibition is 3.25%.

On to `CC(C)OC(=O)c1c(N)n(CC2CCCO2)c2nc3ccccc3nc12` (configuration not stated), for which the inhibition was 9.43%.

Turning to `COC(=O)c1ccccc1-n1c(C)nc2ccccc2c1=O`, the inhibition is -2.94%.

Consider `CC1CCN2c3nc4ccccn4c(=O)c3CC3(C(=O)N(C)C(=O)N(C)C3=O)C2C1` (configuration not stated), for which the inhibition is 10.8%.

Regarding `CCN1CCN(c2ncnc3ccc(Br)cc23)CC1`, the inhibition is 13.3%.

Turning to `COCCOC(=O)C1=C(N)Oc2c(c(=O)oc3ccccc23)C1c1ccncc1` (configuration not stated), the inhibition is 14.5%.

For the compound `CSc1ccc(CNC2CN3CCC2CC3)cc1` (configuration not stated), the inhibition was 12.2%.

As to `CCOC(=O)C1CCCCC12C(C#N)=C(N)Oc1n[nH]c(C)c12` (configuration not stated), the inhibition is 17.2%.

With `CC1(C)CC(=O)C=C(NCCN2CCN(C(=O)Cc3ccc(Cl)cc3)CC2)C1`, the inhibition was 16.3%.

Consider `COc1ccc(CCNC(=O)c2c(N)n(CCN3CCOCC3)c3nc4ccccc4nc23)cc1`, for which the inhibition is -3.7%.

As to `CSc1ccc(C(=O)C(C)(C)N2CCOCC2)cc1`, the inhibition is 14.9%.

As to `COc1ccccc1N1CCN(Cc2cccc(OC)c2O)CC1`, the inhibition was 14.4%.

Regarding `Cc1ccc(S(=O)(=O)Cc2ccc(C(=O)N3CCC4(CC3)OCCO4)o2)cc1`, the inhibition was -7.38%.

For the compound `CCOc1ccc(Br)c(C2(O)CC(C)N(C)CC2C)c1` (configuration not stated), the inhibition is 12.4%.

`Cc1ccc(CS(=O)(=O)CCC(=O)N2CCC3(CC2)OCCO3)cc1`: the inhibition is 13.7%.

As for `NC(=O)OCCSc1nnc(-c2cccc(C(N)=S)c2)o1`, the inhibition is 17.8%.

For the compound `O=C(O)c1nonc1-c1nonc1C(=O)O`, the inhibition was 17.8%.
